{
  "source": "ChEMBL document CHEMBL3351470",
  "about": "“Synthesis and Structure-Activity Relationships of α-Amino-γ-lactone Ketolides: A Novel Class of Macrolide Antibiotics” (2014)",
  "type_in_all_cases": "functional",
  "key": {"Staphylococcus aureus [1]": {"test_system": "Staphylococcus aureus", "assay": "Antibacterial activity against erythromycin-susceptible Staphylococcus aureus by agar microdilution method", "summary_of_the_method": "(§1)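 Strains from an in-house culture collection (Pliva Research Institute). MIC determined by agar microdilution following NCCLS standards and reported in μg/mL. Erythromycin-susceptible strains are listed as Ery-S; the panel also includes inducibly resistant (iMLS), constitutively resistant (MLSB) and efflux-resistant (M) strains.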"}, "Staphylococcus aureus [2]": {"test_system": "Staphylococcus aureus", "assay": "Antibacterial activity against macrolide lincosamide- streptogramin B inducibly-resistant Staphylococcus aureus by agar microdilution method", "summary_of_the_method": "(§2)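 Agar microdilution MIC following NCCLS standards; strains taken from the Pliva Research Institute culture collection. Panel grouped by phenotype: erythromycin-susceptible, inducibly MLS-resistant (iMLS), constitutively MLSB-resistant and efflux-resistant (M). Azithromycin, telithromycin and cethromycin tested alongside as references. MIC reported in μg/mL.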"}, "Staphylococcus aureus [3]": {"test_system": "Staphylococcus aureus", "assay": "Antibacterial activity against macrolide lincosamide- streptogramin B-resistant Staphylococcus aureus by agar microdilution method", "summary_of_the_method": "as §2"}, "Streptococcus pyogenes [4]": {"test_system": "Streptococcus pyogenes", "assay": "Antibacterial activity against erythromycin-susceptible Streptococcus pyogenes by agar microdilution method", "summary_of_the_method": "as §1"}, "Haemophilus influenzae": {"test_system": "Haemophilus influenzae", "assay": "Antibacterial activity against Haemophilus influenzae by agar microdilution method", "summary_of_the_method": "as §1"}, "Streptococcus pneumoniae [5]": {"test_system": "Streptococcus pneumoniae", "assay": "Antibacterial activity against efflux-resistant Streptococcus pneumoniae by agar microdilution method", "summary_of_the_method": "as §2"}, "Streptococcus pneumoniae [6]": {"test_system": "Streptococcus pneumoniae", "assay": "Antibacterial activity against macrolide lincosamide- streptogramin B inducibly-resistant Streptococcus pneumoniae by agar microdilution method", "summary_of_the_method": "as §2"}, "Streptococcus pyogenes [7]": {"test_system": "Streptococcus pyogenes", "assay": "Antibacterial activity against efflux-resistant Streptococcus pyogenes by agar microdilution method", "summary_of_the_method": "as §2"}, "Streptococcus pyogenes [8]": {"test_system": "Streptococcus pyogenes", "assay": "Antibacterial activity against macrolide lincosamide- streptogramin B inducibly-resistant Streptococcus pyogenes by agar microdilution method", "summary_of_the_method": "as §2"}, "Streptococcus pneumoniae [9]": {"test_system": "Streptococcus pneumoniae", "assay": "Antibacterial activity against erythromycin-susceptible Streptococcus pneumoniae by agar microdilution method", "summary_of_the_method": "as §1"}},
  "data": [
    {"smiles": "CC[C@H]1OC(=O)[C@H](C)C(=O)[C@H](C)[C@@H](O[C@@H]2O[C@H](C)C[C@H](N(C)C)[C@H]2O)[C@](C)(OC)C[C@@H](C)C(=O)[C@H](C)[C@H]2C(NC(=O)CCCCc3cnc4ccc(OC)cc4c3)C(=O)O[C@@]21C", "note": "(stereo not given in full)", "values": [
      {"measurement": "MIC", "setting": "Staphylococcus aureus [1]", "result": 1, "unit": "µg/mL"},
      {"measurement": "MIC", "setting": "Staphylococcus aureus [2]", "result": 2, "unit": "µg/mL"},
      {"measurement": "MIC", "setting": "Staphylococcus aureus [3]", "result": "> 64", "unit": "µg/mL"},
      {"measurement": "MIC", "setting": "Streptococcus pyogenes [4]", "result": "≤ 0.125", "unit": "µg/mL"},
      {"measurement": "MIC", "setting": "Haemophilus influenzae", "result": 8, "unit": "µg/mL"},
      {"measurement": "MIC", "setting": "Streptococcus pneumoniae [5]", "result": 4, "unit": "µg/mL"},
      {"measurement": "MIC", "setting": "Streptococcus pneumoniae [6]", "result": 4, "unit": "µg/mL"},
      {"measurement": "MIC", "setting": "Streptococcus pyogenes [7]", "result": 4, "unit": "µg/mL"},
      {"measurement": "MIC", "setting": "Streptococcus pyogenes [8]", "result": 2, "unit": "µg/mL"},
      {"measurement": "MIC", "setting": "Streptococcus pneumoniae [9]", "result": "≤ 0.125", "unit": "µg/mL"}
    ]},
    {"smiles": "CC[C@H]1OC(=O)[C@H](C)C(=O)[C@H](C)[C@@H](O[C@@H]2O[C@H](C)C[C@H](N(C)C)[C@H]2O)[C@](C)(OC)C[C@@H](C)C(=O)[C@H](C)[C@H]2C(NC(=O)CCc3ccncc3)C(=O)O[C@@]21C", "note": "(stereo not given in full)", "values": [
      {"measurement": "MIC", "setting": "Staphylococcus aureus [1]", "result": 4, "unit": "µg/mL"},
      {"measurement": "MIC", "setting": "Staphylococcus aureus [2]", "result": 8, "unit": "µg/mL"},
      {"measurement": "MIC", "setting": "Staphylococcus aureus [3]", "result": "> 64", "unit": "µg/mL"},
      {"measurement": "MIC", "setting": "Streptococcus pyogenes [4]", "result": "≤ 0.125", "unit": "µg/mL"},
      {"measurement": "MIC", "setting": "Haemophilus influenzae", "result": 2, "unit": "µg/mL"},
      {"measurement": "MIC", "setting": "Streptococcus pneumoniae [5]", "result": 8, "unit": "µg/mL"},
      {"measurement": "MIC", "setting": "Streptococcus pneumoniae [6]", "result": 16, "unit": "µg/mL"},
      {"measurement": "MIC", "setting": "Streptococcus pyogenes [7]", "result": 2, "unit": "µg/mL"},
      {"measurement": "MIC", "setting": "Streptococcus pyogenes [8]", "result": 2, "unit": "µg/mL"},
      {"measurement": "MIC", "setting": "Streptococcus pneumoniae [9]", "result": "≤ 0.125", "unit": "µg/mL"}
    ]}
  ]
}
